Measurements: PMC8048816 (Angewandte Chemie (International Ed. in English), 2021)
Read-outs that look alike come from different tables or passages of the source.

Columns and labels:
Type in all cases: binding
LecA [1] = molecular target: T1, LecA (Pseudomonas aeruginosa, UniProt Q05097); settings: for FP with 2ME Inhibition [%] at 4 mM / FP Inhibition [%] at 4 mM: 4 mM catechol, average and std. dev. of 3 experiments; for FP with 2ME Inhibition [%] at 4 mM: with 2-mercaptoethanol; for FP Inhibition [%] at 4 mM: without 2-mercaptoethanol
T1 sequence (Q05097 2-122 limits assumed): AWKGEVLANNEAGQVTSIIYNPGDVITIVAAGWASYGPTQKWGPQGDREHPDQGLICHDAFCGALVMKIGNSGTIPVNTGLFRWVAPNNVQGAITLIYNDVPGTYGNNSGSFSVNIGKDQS
In short: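 Competitive fluorescence polarization assay measuring displacement of a Cy5-labelled galactoside probe from LecA. The Cy5 probe replaced an earlier fluorescein conjugate to avoid spectral overlap. Test compound at 4 mM, with or without 2-mercaptoethanol; some compounds at 25 % DMSO. Methyl α-D-galactoside as positive control. Percent inhibition given as average and std. dev. of 3 experiments.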

5FW‐LecA = molecular target: T2, 5FW‐LecA (Pseudomonas aeruginosa, UniProt Q05097); assay: protein-observed 19F; settings: 1.5 mM catechol, 200 µM 5FW-LecA; n.s.=not significant
T2 sequence (Q05097 2-122 limits assumed): T1 sequence (Q05097 2-122 limits assumed)

LecA [2] = molecular target: T1, LecA; assay: thermal shift assay; settings: change of LecA melting point, 4 mM test compound, average of two experiments
Langerin ECD = Langerin ECD (Homo sapiens, UniProt Q9UJ71); assay: 1H STD competition NMR with mannose; settings: 1 mM compound, 20 μM Langerin ECD, 100 mM D-mannose
Chain of Langerin ECD (Q9UJ71 65-328 limits assumed): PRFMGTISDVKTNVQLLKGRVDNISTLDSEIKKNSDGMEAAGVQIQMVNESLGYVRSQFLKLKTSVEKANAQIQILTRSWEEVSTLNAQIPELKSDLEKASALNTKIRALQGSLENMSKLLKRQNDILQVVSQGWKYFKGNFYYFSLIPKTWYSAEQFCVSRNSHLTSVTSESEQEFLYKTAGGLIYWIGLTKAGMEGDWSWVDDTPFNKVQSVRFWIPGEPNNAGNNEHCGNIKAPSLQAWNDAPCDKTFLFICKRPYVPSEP

human Langerin CRD = human Langerin CRD (Homo sapiens, UniProt Q9UJ71, V278A); assay: 1H-15N HSQC NMR; settings: 1 mM compound, 100 μM Langerin CRD
Chain of human Langerin CRD (Q9UJ71 202-320 V278A): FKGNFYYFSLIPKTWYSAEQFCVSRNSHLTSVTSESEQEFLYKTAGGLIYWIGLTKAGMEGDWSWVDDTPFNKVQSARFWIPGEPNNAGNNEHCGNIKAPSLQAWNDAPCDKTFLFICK

LecA [3] = molecular target: T1, LecA; assay: surface plasmon resonance
In short: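 Recombinant LecA was immobilized for SPR. Test compound was injected at two concentrations: 0.2 and 1 mM, or 0.2 and 0.5 mM for some compounds. Steady-state binding responses were read from sensorgrams. 0.1 mM pNPGal was injected as positive control to monitor LecA activity and normalize data. Kd came from multi-cycle kinetic analyses of prioritized compounds.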

LecA [4] = molecular target: T1, LecA; assay: ligand-observed T1ρ relaxation NMR; settings: for effect of excess Me‐α‐D‐Gal on T1ρ relaxation with LecA: displacement experiment; for T1ρ relaxation rate in presence of LecA: with vs without LecA
LecA [5] = molecular target: T1, LecA; settings: read-out: inhibition at 3.3 mM
In short: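 Purchased virtual-screening hits from the NCI Diversity IV set, selected for structural diversity, were tested once at 3.3 mM. Assay: the established competitive fluorescence polarization assay, scoring displacement of a fluorescent galactoside ligand from LecA as percent inhibition.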

[6] = read-out: FP Inhibition [%] at 4 mM
[7] = read-out: FP with 2ME Inhibition [%] at 4 mM

SMILES | FP with 2ME Inhibition [%] at 4 mM (LecA [1]) | FP Inhibition [%] at 4 mM (LecA [1]) | PrOF NMR CSP of W42 [ppm] (5FW‐LecA) | TSA ΔT [K] (LecA [2]) | reduction in peak intensities in STD NMR spectra in presence of mannose (Langerin ECD) | inhibition at 4000 µM (LecA [1]; [6]) | inhibition at 4000 µM (LecA [1]; [7]) | chemical shift perturbations of Langerin CRD resonances (human Langerin CRD) | Kd (LecA [3]) | ligand efficiency (LecA [3]; from SPR Kd) | effect of excess Me‐α‐D‐Gal on T1ρ relaxation with LecA (LecA [4]) | T1ρ relaxation rate in presence of LecA (LecA [4]) | inhibition at 3300 µM (LecA [5])
Oc1ccccc1O [Compound 1, catechol] | none | inconcl. | n.s. | −4.5 K | – | – | – | – | – | – | – | – | –
N#Cc1cccc(O)c1O [Compound 3, 3‐cyano catechol] | – | – | 0.045 ppm | +1.8 K | 65% | 23 ± 2% | 23% | promoted chemical shift perturbations (CSPs) | 1.11 ± 0.07 mM | 0.40 | – | – | –
Cc1ccc(O)c(O)c1 [Compound 11, 4‐methyl catechol] | none | inconcl. | n.s. | −11.0 K | – | – | – | – | – | – | – | – | –
CC(C)(C)c1ccc(O)c(O)c1 [Compound 13, 4‐tert‐butyl catechol] | none | inconcl. | 0.130 ppm | −15.4 K | – | – | – | – | – | – | no significant effect | much weaker | –
CC(C)C(=O)c1ccc(O)c(O)c1 [Compound 21, 4‐isobutyryl catechol] | – | – | 0.08 ppm | +0.35 K | – | 10 ± 2% | 11 ± 2% | – | – | – | fully reversed to the free state | strongly increased | ~10%
O=C(c1ccccc1)c1ccc(O)c(O)c1 [Compound 23, 4‐benzoyl catechol] | – | – | 0.110 ppm | +0.36 K | – | 39 ± 5% | 39% | – | – | – | – | – | –
O=C(c1ccc(Cl)cc1)c1ccc(O)c(O)c1 [Compound 24, 4‐parachlorobenzoyl catechol] | – | – | 0.185 ppm | – | – | 29 ± 3% | 22 ± 2% | – | – | – | – | – | –
